# Test results reported in ChEMBL document CHEMBL1914330 (Eur J Med Chem, 2011).
# Activity calls are given as the source filed them. No cut-off for these calls is given here.
# Key:
# [1] = Antiproliferative activity against human vinblastine-resistant CEM/VBL100 cells after 72 hrs by MTT assay; format: functional, cell-based; conditions: CEM/VBL100, 72 h
# Procedure, shortened: (§1)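 Cells seeded at 8 × 10³ per well in complete medium and exposed to a range of compound concentrations at 37 °C for 72 h. Viability read by MTT test. IC50 taken as the concentration inhibiting proliferation by 50%.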
# HeLa [2] = experiment: Induction of apoptosis in human HeLa cells assessed as loss of mitochondrial membrane potential at 0.25 to 5 uM by JC1 staining-based flow cytometric analysis; format: functional, cell-based; conditions: TDE = time-dependent effect
# Procedure, shortened: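 After 24 or 48 h treatment, HeLa cells were trypsinized and resuspended in HBSS with JC-1 (1 µM). Incubated 10 min at 37 °C, washed, and read by flow cytometry for red (590 nm) aggregate versus green (530 nm) monomer. Mean ± SEM of three experiments.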
# HT-29 [3] = experiment: Antitumor activity against human HT-29 cells xenografted in BALB/c nude mouse assessed as reduction in tumor growth at 100 mg/kg, ip administered 3 times per week for 1 week; format: functional; design: scale not given: the % may be the effect or the level left; conditions: route intraperitoneal
# Procedure, shortened: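 HT-29 cells (1 × 10⁷/mL in serum-free RPMI 1640, 0.2 mL) were injected subcutaneously in the back of nude mice. At about 300 mm³ tumours, 18 mice were randomised to vehicle or drug groups. Drug in DMSO was given i.p. at 0.01 mL/g, 100 mg/kg, three times weekly for one week. Tumour volume = (L × W²)/2 by caliper; body weight also recorded; six mice per group.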
# HeLa [4] = experiment: Induction of cell cycle arrest at G2/M phase in human HeLa cells assessed as decrease in Cdc25C expression at 0.25 to 5 uM after 24 hrs by Western blot analysis; format: functional, cell-based
# Procedure, shortened: (§2)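 HeLa cells treated for 24 or 48 h were washed in cold PBS and lysed on ice for 30 min. Lysates were cleared at 15,000 × g, run on SDS-PAGE and blotted. Membranes were probed 2 h at room temperature with antibodies to the target protein, then peroxidase secondary and ECL. Blots were reprobed for β-actin as loading control.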
# LoVo [5] = experiment: Ratio of IC50 for doxorubicin-resistant human LoVo cells to IC50 for human LoVo cells; format: functional
# HeLa [6] = experiment: Induction of apoptosis in human HeLa cells assessed as ROS production at 0.25 to 5 uM after 24 to 48 hrs by H2-DCFDA-staining-based flow cytometric analysis; format: functional, cell-based
# Procedure, shortened: (§3)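 HeLa cells treated 24 or 48 h, trypsinized and resuspended in HBSS containing HE (2.5 µM) or H₂DCFDA (0.1 µM). Incubated 10 min at 37 °C, resuspended in HBSS, and ROS read by flow cytometry. Mean ± SEM of three independent experiments.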
# LoVo [7] = experiment: Antiproliferative activity against doxorubicin-resistant human LoVo cells after 72 hrs by MTT assay; format: functional, cell-based; procedure, shortened: as §1
# Bos taurus = organism: Bos taurus; experiment: Displacement of [3H]colchicine from bovine brain tubulin at 5 uM by DEAE-cellulose filter method
# Procedure, shortened: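 Inhibition of [³H]colchicine binding to bovine brain tubulin. Reaction mixtures held 1 µM tubulin, 5 µM [³H]colchicine and 5 µM test compound.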
# MOLT-4 = experiment: Antiproliferative activity against human MOLT4 cells after 2 days by coulter counter analysis; format: functional, cell-based; conditions: MOLT-4, 48 h
# HeLa [8] = experiment: Induction of apoptosis in human HeLa cells assessed as increase in hypodiploid DNA content at subG1-phase after 24 hrs by flow cytometric analysis relative to untreated control; format: functional, cell-based
# Procedure, shortened: (§4)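 HeLa cells treated for 24 h over 0.06–0.5 µM. Cells fixed in ice-cold 70% ethanol, lysed with buffer containing RNase A and 0.1% Triton X-100, and stained with PI. DNA content read by flow cytometry, including the sub-G1 fraction. Mean ± SEM of three independent experiments.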
# HeLa [9] = experiment: Induction of apoptosis in human HeLa cells assessed as caspase-3 activation at 0.25 to 5 uM by flow cytometry; conditions: TDE = time-dependent effect
# CCRF-CEM = experiment: Antiproliferative activity against human CEM cells after 72 hrs by MTT assay; format: functional, cell-based; procedure, shortened: as §1
# HeLa [10] = experiment: Cell cycle arrest in human HeLa cells assessed as decrease in cell accumulation in S phase at 0.5 uM after 24 hrs by propidium iodide staining-based flow cytometry; format: functional; procedure, shortened: as §4
# HeLa [11] = experiment: Induction of apoptosis in human HeLa cells assessed as accumulation of late apoptotic cells after 24 hrs by Annexin-V-FITC/propidium iodide staining-based flow cytometric analysis; format: functional, cell-based
# Procedure, shortened: (§5)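 HeLa cells treated for 24 or 48 h, then labelled with annexin-V-FITC and PI. Analysed by flow cytometry with excitation at 488 nm and emission at 525 nm (FITC) and 585 nm (PI). Quadrants scored as live, early apoptotic, late apoptotic or necrotic. Mean ± SEM of four independent experiments.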
# [12] = Inhibition of bovine brain tubulin polymerization after 20 mins by turbidimetry; design: species or system Bos taurus
# Procedure, shortened: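 Purified bovine brain tubulin at 10 µM was preincubated with compound in glutamate buffer at 30 °C, then cooled to 0 °C and GTP added. Samples were warmed to 30 °C in a recording spectrophotometer and assembly followed by turbidity.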
# LoVo [13] = experiment: Antiproliferative activity against human LoVo cells after 72 hrs by MTT assay; format: functional, cell-based; procedure, shortened: as §1
# HeLa [14] = experiment: Antiproliferative activity against human HeLa cells after 2 days by coulter counter analysis; format: functional, cell-based; conditions: 48 h
# Procedure, shortened: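 Cells suspended at 300,000–500,000 cells/mL and mixed 1:1 with diluted compound. Incubated at 37 °C for two days, then counted with a Coulter counter. IC50 is the concentration inhibiting proliferation by 50%, as mean ± SE from dose-response curves of at least three independent experiments.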
# HeLa [15] = experiment: Induction of cell cycle arrest at G2/M phase in human HeLa cells assessed as increase in cyclin B1 expression at 0.25 to 5 uM after 24 hrs by Western blot analysis; format: functional, cell-based; procedure, shortened: as §2
# HeLa [16] = experiment: Induction of apoptosis in human HeLa cells assessed as accumulation of necrotic cells after 48 hrs by Annexin-V-FITC/propidium iodide staining-based flow cytometric analysis; format: functional, cell-based; procedure, shortened: as §5
# HeLa [17] = experiment: Induction of apoptosis in human HeLa cells assessed as ROS production at 0.25 to 5 uM after 24 to 48 hrs by hydroethidine-staining-based flow cytometric analysis; format: functional, cell-based; procedure, shortened: as §3
# Mus musculus = experiment: Toxicity in nude BALB/c mouse xenografted with human HT-29 cells assessed as weight changes at 100 mg/kg, ip administered 3 times per week for 1 week; format: organism-based; design: dose 100 mg/kg, route intraperitoneal; conditions: in vivo, 168 h
# Procedure, shortened: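 HT-29 cells in log phase, suspended at 1 × 10⁷ cells/mL in serum-free RPMI 1640, 0.2 mL injected subcutaneously into the back of nude mice. At about 300 mm³, mice were randomised to vehicle or treatment groups (six per group). The compound was given in DMSO by i.p. injection at 0.01 mL/g body weight. Body weight was recorded on set days; mice were euthanised after 23 days.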
# HeLa [18] = experiment: Effect on Bax protein expression in human HeLa cells at 0.25 to 0.5 uM after 24 to 48 hrs by Western blot analysis; format: functional, cell-based; procedure, shortened: as §2
# HT-29 [19] = experiment: Cytotoxicity against human HT-29 cells; format: functional, cell-based
# HeLa [20] = experiment: Induction of cell cycle arrest at G2/M phase in human HeLa cells assessed as decrease in cyclin B1 expression at 0.25 to 5 uM after 48 hrs by Western blot analysis; format: functional, cell-based; procedure, shortened: as §2
smiles,measurement,setting,value
COc1cc(C(=O)c2sc(N3CCCC3)nc2N)cc(OC)c1OC,IC50,[1],0.01 µM
same,Activity,HeLa [2],tde
same,Activity,HT-29 [3],58%
same,Activity,HeLa [4],Active
same,Ratio IC50,LoVo [5],4.3
same,Activity,HeLa [6],Active
same,IC50,LoVo [7],0.43 µM
same,inhibition,Bos taurus,67%
same,IC50,MOLT-4,0.26 µM
same,Activity,HeLa [8],Dose-dependent effect
same,Activity,HeLa [9],tde
same,IC50,CCRF-CEM,0.02 µM
same,Activity,HeLa [10],Active
same,Activity,HeLa [11],Dose-dependent effect
same,IC50,[12],1.3 µM
same,IC50,LoVo [13],0.1 µM
same,IC50,HeLa [14],0.34 µM
same,Activity,HeLa [15],Active
same,Activity,HeLa [16],Active
same,Activity,HeLa [17],Active
same,Activity,Mus musculus,Non-toxic
same,Activity,HeLa [18],inactive
same,IC50,HT-29 [19],0.02 µM
same,Activity,HeLa [20],inactive
